Measurements from ChEMBL document CHEMBL4406821, “Novel dual inhibitors targeting CDK4 and VEGFR2 synergistically suppressed cancer progression and angiogenesis” (Eur J Med Chem, 2019).
The source made the active and inactive calls. The rule behind the calls is not given here.

How the values were obtained:
[1] = Toxicity in NOD/SCID BALB/c mouse xenografted with human SiHa cells assessed as toxic effects in liver at 40 mg/kg, po administered for 48 hrs by hematoxylin and eosin staining method; format: organism-based; settings: in vivo
[2] = test system: SiHa; assay: Inhibition of colony formation in human SiHa cells at 40 to 80 nM incubated for 5 days by crystal violet staining based light microscopy; format: functional, cell-based
Method in brief: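 4 × 10^3 cells per well were cultured with graded concentrations for 5 days. Cells were then fixed with 20% methanol, stained with 0.5% crystal violet and photographed by light microscopy.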

[3] = target: Mitogen-activated protein kinase 14 (Homo sapiens) (UniProt Q16539); assay: Inhibition of recombinant human full length SAPK2a at 1 uM using myelin basic protein as substrate incubated for 40 mins in presence of [gamma-33P]-ATP by scintillation counting method relative to control
Method in brief: (§1)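 Tested at a single 1 uM in an outsourced commercial kinase-profiling panel, read as percent inhibition. Each value is the mean of two independent experiments.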

[4] = Toxicity in NOD/SCID BALB/c mouse xenografted with human SiHa cells assessed as toxic effects in brain at 40 mg/kg, po administered for 48 hrs by hematoxylin and eosin staining method; format: organism-based; settings: in vivo
[5] = test system: T47D; assay: Induction of apoptosis in human T47D cells assessed as decrease in Rb phosphorylation incubated for 48 hrs by Western blot analysis; format: functional, cell-based
Method in brief: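 Cancer cells were exposed to graded concentrations for 48 h, washed three times in PBS and lysed in RIPA buffer. Immunoblots were probed with anti-Rb, anti-phospho-Rb, anti-Ki67 and anti-Bcl-2, each at 1:1000. β-actin served as loading control.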

[6] = target: Tau-tubulin kinase 1 (Homo sapiens) (UniProt Q5TCY1); assay: Inhibition of recombinant human TTBK1 (1 to 479 residues) at 1 uM using casein as substrate incubated for 40 mins in presence of [gamma-33P]-ATP by scintillation counting method relative to control; method in brief: as §1
[7] = target: Phosphatidylinositol 4-phosphate 3-kinase C2 domain-containing subunit alpha (Homo sapiens) (UniProt O00443); assay: Inhibition of recombinant human PI3KC2alpha (299 to end residues) at 1 uM using phosphatidylinositol as substrate incubated for 40 mins in presence of [gamma-33P]-ATP by scintillation counting method relative to control; method in brief: as §1
[8] = target: Dual specificity protein kinase TTK (Homo sapiens) (UniProt P33981); assay: Inhibition of recombinant human full length TTK at 1 uM using MBP as substrate incubated for 40 mins in presence of [gamma-33P]-ATP by scintillation counting method relative to control
[9] = Toxicity in NOD/SCID BALB/c mouse xenografted with human SiHa cells assessed as effect on blood parameter by measuring WBC content at 40 mg/kg, po administered once two days for 4 times by hematology analyzer; format: organism-based; settings: in vivo
[10] = target: Serine/threonine-protein kinase SBK1 (Homo sapiens) (UniProt Q52WX2); assay: Inhibition of recombinant human full length SBK1 at 1 uM using KKLRRTLSVA as substrate incubated for 40 mins in presence of [gamma-33P]-ATP by scintillation counting method relative to control
[11] = target: PI3-kinase p110-alpha/p85-alpha (Homo sapiens) (UniProt P27986+P42336); assay: Inhibition of recombinant human full length PI3K p110alpha/p85alpha at 1 uM using phosphatidylinositol 4,5-bisphosphate as substrate incubated for 40 mins in presence of [gamma-33P]-ATP by scintillation counting method relative to control; format: protein-complex assay
[12] = target: CDK6/cyclin D3 (Homo sapiens) (UniProt P30281+Q00534); assay: Inhibition of recombinant human full length CDK6/cyclinD3 at 1 uM using histone H1 as substrate incubated for 40 mins in presence of [gamma-33P]-ATP by scintillation counting method relative to control; format: protein-complex assay
[13] = target: Leucine-rich repeat serine/threonine-protein kinase 2 (Homo sapiens) (UniProt Q5S007); assay: Inhibition of recombinant human LRRK2 (970 to end residues) at 1 uM using RLGRDKYKTLRQIRQ as substrate incubated for 40 mins in presence of [gamma-33P]-ATP by scintillation counting method relative to control
[14] = target: Serine/threonine-protein kinase haspin (Homo sapiens) (UniProt Q8TF76); assay: Inhibition of recombinant human Haspin (471 to end residues) at 1 uM using RARTLSFAEPG as substrate incubated for 40 mins in presence of [gamma-33P]-ATP by scintillation counting method relative to control
[15] = target: Tyrosine-protein kinase Tec (Homo sapiens) (UniProt P42680); assay: Inhibition of activated recombinant human TEC (174 to end residues) at 1 uM using EFPIYDFLPAKKK as substrate incubated for 40 mins in presence of [gamma-33P]-ATP by scintillation counting method relative to control
[16] = target: Activin receptor type-1B (Homo sapiens) (UniProt P36896); assay: Inhibition of recombinant human ALK4 (150 to end residues) at 1 uM using as casein substrate incubated for 40 mins in presence of [gamma-33P]-ATP by scintillation counting method relative to control
Method in brief: (§2)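 Kinase panel profiling at 1 μM performed by Eurofins KinaseProfiler; percent inhibition reported as mean of two independent experiments.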

[17] = test system: Platelet-derived growth factor receptor alpha (Homo sapiens), P16234 [V561D]; assay: Inhibition of recombinant human PDGFRalpha V561D mutant (550 to end residues) at 1 uM using GGMEDIYFEFMGGKKK as substrate incubated for 40 mins in presence of [gamma-33P]-ATP by scintillation counting method relative to control; method in brief: as §1
[18] = target: Serine/threonine-protein kinase Chk1 (Homo sapiens) (UniProt O14757); assay: Inhibition of recombinant full length human CHK1 at 1 uM using KKKVSRSGLYRSP as substrate incubated for 40 mins in presence of [gamma-33P]-ATP by scintillation counting method relative to control; method in brief: as §2
[19] = target: Ribosomal protein S6 kinase alpha-2 (Homo sapiens) (UniProt Q15349); assay: Inhibition of recombinant human full length RSK3 at 1 uM using KKKNRTLSVA as substrate incubated for 40 mins in presence of [gamma-33P]-ATP by scintillation counting method relative to control
[20] = target: Tyrosine-protein kinase Srms (Homo sapiens) (UniProt Q9H3Y6); assay: Inhibition of recombinant human SRMS at 1 uM incubated for 40 mins in presence of [gamma-33P]-ATP by scintillation counting method relative to control
[21] = target: Tyrosine-protein kinase receptor TYRO3 (Homo sapiens) (UniProt Q06418); assay: Inhibition of recombinant human RSE (451 to end residues) at 1 uM using KVEKIGEGTYGVVYK as substrate incubated for 40 mins in presence of [gamma-33P]-ATP by scintillation counting method relative to control
[22] = test system: MDA-MB-231; assay: Induction of apoptosis in human MDA-MB-231 cells at 40 nM incubated for 48 hrs by annexin V FITC and propidium iodide staining based flow cytometry; format: functional, cell-based
Method in brief: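 Annexin V-FITC/PI double staining with flow-cytometric readout. MDA-MB-231, T-47D, SiHa and HeLa cells were treated with graded concentrations for 48 h. MDA-MB-231 and T-47D were grown in DMEM and SiHa in 1640 medium, each with 10% FBS and 1% penicillin/streptomycin at 37°C under 5% CO2. Early- and late-stage apoptotic fractions were scored.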

Mitogen-activated protein kinase 14 (Homo sapiens), sequence (Q16539 whole entry): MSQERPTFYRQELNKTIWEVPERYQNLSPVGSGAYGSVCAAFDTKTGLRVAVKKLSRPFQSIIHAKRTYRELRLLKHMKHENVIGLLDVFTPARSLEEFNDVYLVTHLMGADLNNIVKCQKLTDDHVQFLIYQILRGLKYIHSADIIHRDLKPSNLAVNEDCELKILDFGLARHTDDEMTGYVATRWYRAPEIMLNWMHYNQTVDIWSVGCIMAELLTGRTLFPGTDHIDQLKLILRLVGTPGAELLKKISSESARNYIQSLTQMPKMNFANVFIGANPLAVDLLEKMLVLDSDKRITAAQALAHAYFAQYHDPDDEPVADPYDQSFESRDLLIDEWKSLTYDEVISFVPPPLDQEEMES
Tyrosine-protein kinase Tec (Homo sapiens), sequence (P42680 whole entry): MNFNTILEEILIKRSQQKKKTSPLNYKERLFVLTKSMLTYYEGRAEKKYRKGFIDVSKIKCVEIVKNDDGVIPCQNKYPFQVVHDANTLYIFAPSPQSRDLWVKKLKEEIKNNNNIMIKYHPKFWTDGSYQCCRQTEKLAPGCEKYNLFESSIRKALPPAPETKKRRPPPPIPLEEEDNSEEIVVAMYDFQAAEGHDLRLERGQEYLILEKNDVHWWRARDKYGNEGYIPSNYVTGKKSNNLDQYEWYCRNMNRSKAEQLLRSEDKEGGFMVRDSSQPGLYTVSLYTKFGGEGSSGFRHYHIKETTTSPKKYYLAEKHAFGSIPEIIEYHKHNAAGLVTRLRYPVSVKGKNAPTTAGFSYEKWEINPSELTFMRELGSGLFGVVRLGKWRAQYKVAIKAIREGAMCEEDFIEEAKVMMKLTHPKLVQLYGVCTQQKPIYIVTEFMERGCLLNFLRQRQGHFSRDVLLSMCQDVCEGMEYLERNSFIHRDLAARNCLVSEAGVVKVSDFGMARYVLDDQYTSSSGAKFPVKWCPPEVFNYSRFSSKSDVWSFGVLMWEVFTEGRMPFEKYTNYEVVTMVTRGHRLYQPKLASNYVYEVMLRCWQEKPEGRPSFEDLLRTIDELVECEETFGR
Phosphatidylinositol 4-phosphate 3-kinase C2 domain-containing subunit alpha (Homo sapiens), sequence (O00443 whole entry, the tested form may be a part): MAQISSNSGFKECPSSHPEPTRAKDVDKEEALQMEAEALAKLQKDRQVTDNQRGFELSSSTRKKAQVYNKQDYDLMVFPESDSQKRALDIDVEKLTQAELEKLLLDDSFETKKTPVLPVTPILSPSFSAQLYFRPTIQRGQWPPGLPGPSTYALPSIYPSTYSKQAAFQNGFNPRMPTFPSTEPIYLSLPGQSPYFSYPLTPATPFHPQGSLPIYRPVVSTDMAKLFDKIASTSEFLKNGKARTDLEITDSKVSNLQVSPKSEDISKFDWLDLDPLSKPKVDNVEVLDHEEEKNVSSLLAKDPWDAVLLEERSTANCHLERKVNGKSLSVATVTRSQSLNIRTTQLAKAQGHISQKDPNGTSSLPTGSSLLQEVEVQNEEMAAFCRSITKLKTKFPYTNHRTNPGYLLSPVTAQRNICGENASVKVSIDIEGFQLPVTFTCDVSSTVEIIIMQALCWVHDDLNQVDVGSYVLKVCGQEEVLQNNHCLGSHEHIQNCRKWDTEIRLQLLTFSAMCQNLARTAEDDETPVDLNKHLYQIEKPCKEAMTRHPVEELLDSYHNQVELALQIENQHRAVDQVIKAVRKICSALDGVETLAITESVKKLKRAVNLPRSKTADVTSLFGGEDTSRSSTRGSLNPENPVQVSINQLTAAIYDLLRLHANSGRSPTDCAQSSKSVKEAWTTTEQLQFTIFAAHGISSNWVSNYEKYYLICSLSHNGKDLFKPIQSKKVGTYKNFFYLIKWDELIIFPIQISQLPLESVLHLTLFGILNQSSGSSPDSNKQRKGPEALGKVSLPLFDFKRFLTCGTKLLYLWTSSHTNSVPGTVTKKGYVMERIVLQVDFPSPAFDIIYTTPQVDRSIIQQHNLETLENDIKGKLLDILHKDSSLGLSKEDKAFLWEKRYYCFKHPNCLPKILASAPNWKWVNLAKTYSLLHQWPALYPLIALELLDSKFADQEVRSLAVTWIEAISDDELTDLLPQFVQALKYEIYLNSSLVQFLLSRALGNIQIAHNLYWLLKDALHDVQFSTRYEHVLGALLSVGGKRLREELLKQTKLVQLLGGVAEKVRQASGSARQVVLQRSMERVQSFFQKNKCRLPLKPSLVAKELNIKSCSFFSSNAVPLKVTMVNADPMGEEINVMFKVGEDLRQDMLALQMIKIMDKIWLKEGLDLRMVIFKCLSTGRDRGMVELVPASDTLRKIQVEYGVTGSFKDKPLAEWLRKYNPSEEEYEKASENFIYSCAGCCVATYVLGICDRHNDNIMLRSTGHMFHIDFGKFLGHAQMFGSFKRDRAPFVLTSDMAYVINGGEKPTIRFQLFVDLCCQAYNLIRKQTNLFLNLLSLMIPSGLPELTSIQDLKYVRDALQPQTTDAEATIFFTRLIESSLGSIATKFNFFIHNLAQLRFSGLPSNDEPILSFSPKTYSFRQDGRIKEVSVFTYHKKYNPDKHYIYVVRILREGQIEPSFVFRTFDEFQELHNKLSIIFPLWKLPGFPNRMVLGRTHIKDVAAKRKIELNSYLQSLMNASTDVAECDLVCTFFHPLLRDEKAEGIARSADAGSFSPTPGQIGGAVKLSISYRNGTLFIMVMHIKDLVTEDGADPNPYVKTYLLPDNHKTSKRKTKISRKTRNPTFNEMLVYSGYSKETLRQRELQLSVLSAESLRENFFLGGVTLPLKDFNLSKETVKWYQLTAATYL
Activin receptor type-1B (Homo sapiens), sequence (P36896 whole entry): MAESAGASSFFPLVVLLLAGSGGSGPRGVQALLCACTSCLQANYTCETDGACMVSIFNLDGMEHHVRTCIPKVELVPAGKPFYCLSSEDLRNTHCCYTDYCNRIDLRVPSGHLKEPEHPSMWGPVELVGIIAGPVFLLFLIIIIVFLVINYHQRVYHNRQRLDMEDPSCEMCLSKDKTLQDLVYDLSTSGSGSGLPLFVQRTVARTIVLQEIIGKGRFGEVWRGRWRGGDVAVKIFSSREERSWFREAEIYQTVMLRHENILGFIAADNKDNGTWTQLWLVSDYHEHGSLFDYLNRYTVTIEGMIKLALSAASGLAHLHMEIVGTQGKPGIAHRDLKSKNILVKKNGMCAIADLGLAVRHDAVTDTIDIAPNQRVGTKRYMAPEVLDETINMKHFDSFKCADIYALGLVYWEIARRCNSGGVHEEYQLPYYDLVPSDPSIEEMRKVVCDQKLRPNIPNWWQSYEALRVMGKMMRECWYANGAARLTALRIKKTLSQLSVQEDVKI
Ribosomal protein S6 kinase alpha-2 (Homo sapiens), sequence (Q15349 whole entry): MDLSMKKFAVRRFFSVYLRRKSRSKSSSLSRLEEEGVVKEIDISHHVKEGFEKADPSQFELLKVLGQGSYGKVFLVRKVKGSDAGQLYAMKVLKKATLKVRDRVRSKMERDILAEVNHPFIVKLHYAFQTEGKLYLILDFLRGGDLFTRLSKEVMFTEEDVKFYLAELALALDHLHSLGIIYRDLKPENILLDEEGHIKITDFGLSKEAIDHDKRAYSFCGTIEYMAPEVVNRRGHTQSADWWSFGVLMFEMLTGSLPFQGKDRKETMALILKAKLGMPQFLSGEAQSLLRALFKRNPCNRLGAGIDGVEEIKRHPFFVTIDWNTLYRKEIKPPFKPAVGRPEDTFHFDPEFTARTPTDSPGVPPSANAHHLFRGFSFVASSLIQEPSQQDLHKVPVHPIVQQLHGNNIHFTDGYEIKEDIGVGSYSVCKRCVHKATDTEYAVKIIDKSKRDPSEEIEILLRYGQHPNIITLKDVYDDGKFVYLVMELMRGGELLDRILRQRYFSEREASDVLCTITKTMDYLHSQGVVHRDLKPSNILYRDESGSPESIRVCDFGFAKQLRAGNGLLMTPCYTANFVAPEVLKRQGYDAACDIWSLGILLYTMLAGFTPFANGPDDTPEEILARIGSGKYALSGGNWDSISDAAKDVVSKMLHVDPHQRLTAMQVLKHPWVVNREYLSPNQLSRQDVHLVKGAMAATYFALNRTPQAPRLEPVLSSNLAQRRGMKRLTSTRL
Serine/threonine-protein kinase Chk1 (Homo sapiens), sequence (O14757 whole entry): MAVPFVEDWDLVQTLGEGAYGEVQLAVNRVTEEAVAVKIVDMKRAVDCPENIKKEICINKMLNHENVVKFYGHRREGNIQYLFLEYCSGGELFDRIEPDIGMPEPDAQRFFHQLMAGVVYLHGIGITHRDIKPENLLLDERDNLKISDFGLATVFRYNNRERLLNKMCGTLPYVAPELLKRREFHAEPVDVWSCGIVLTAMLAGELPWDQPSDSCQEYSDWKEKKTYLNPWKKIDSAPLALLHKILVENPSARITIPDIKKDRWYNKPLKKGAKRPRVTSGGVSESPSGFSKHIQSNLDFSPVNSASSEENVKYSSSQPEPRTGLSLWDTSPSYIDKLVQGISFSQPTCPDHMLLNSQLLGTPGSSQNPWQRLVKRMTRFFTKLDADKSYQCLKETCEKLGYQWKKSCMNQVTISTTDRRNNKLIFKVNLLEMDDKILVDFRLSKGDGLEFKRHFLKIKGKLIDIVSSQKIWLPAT
Tyrosine-protein kinase Srms (Homo sapiens), sequence (Q9H3Y6 whole entry): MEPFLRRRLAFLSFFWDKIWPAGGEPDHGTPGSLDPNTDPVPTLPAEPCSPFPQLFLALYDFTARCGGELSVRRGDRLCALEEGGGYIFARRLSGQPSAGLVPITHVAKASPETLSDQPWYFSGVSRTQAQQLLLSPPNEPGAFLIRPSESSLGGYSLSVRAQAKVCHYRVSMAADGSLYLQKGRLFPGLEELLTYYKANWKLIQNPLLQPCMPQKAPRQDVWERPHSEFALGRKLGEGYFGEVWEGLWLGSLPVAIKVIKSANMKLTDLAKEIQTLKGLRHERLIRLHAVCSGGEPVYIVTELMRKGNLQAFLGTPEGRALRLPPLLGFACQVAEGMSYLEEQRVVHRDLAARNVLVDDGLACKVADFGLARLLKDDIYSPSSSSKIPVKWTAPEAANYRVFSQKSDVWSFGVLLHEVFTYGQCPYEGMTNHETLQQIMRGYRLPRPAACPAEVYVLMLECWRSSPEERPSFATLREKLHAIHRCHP

Cc1ccc(NC(=O)C2(C(=O)Nc3ccc(Nc4ncc(F)c(-c5cc(F)c6nc(C)n(C(C)C)c6c5)n4)cc3)CC2)cc1
Activity [1]: Non-Toxic | inhibition [2]: Active | inhibition [3]: 0% | Activity [4]: Non-Toxic | Activity [5]: Dose-dependent effect | inhibition [6]: 0% | inhibition [7]: 0% | inhibition [8]: 65% | Activity [9]: Non-Toxic | inhibition [10]: 13% | inhibition [11]: 7% | inhibition [12]: 94% | inhibition [13]: 83% | inhibition [14]: 22% | inhibition [15]: 1% | inhibition [16]: 46% | inhibition [17]: 70% | inhibition [18]: 28% | inhibition [19]: 26% | inhibition [20]: 4% | inhibition [21]: 66%

COc1cc2nccc(Oc3ccc(NC(=O)C4(C(=O)Nc5ccc(F)cc5)CC4)cc3)c2cc1OC [CABOZANTINIB]
Activity [22]: Active
